# The list is not random: actives were taken first. Their share in the collection is about 2.4%.
# MPTP block: permeability transition pore inhibition; inhibition, % at 10 µM; AID 602449; 360,000 tested, 1.4% active; isolated mouse mitochondria, Ca2+ swelling absorbance, 30 min;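 active means inhibition of 50% or more, scaled per plate between neutral and stimulator controls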;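 further: 0% = DMSO wells given calcium and 100% = 1 mM EGTA wells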
# NR2E3 ag-1: activates human NR2E3 receptor; Q9Y5X4; inhibition of corepressor binding, % at 3.98 µM; AID 602229; CHO-S Gal4-NCOR/VP16-NR2E3 two-hybrid, luciferase; 360,000 tested, 0.35% active;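 active means inhibition above the mean of all tested compounds plus 3 SD, cut at about 70% in these data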;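 further: 0% = DMSO with NR2E3 transfected cells and 100% = cells lacking NR2E3 construct; higher means lower luciferase signal from less NR2E3 corepressor binding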
# Target sequence (Q9Y5X4 whole entry, looked up, the tested form may be a part): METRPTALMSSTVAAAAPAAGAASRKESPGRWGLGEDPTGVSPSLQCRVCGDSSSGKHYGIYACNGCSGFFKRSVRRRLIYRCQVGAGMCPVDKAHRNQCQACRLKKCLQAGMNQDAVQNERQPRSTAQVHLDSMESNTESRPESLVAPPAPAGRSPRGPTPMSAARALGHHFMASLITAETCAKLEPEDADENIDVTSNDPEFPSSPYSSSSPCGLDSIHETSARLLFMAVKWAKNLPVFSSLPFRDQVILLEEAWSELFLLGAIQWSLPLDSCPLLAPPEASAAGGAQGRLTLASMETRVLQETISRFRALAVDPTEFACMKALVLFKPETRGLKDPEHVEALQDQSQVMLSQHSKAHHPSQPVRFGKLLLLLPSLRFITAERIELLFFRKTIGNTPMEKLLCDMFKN
# NR2E3 ag-2: agonists of human nuclear receptor NR2E3; Q9Y5X4; GST-NR2E3/biotin-RetCOR TR-FRET, 1536-well; inhibition of corepressor binding, % at 4.78 µM; 320,000 tested, 0.12% active;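 active means percent inhibition above the cutoff of mean plus 3 SD of all tested compounds, set per screening campaign, cut at about 20% in these data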;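 further: 0% = DMSO wells and 100% = biotin wells as full block of FRET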
#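 Test system: GST-NR2E3 and biotin-RetCOR proteins | Quantity: 1.35 nM GST-tagged NR2E3 final | Medium: Tris pH 7.5 | Also added: 7 nM biotin-RetCOR | Dosing: Compound at 4.8 µM, single dose | Timing: 5 h at 4 °C | Detection: Time-resolved FRET | Read-out basis: Percent inhibition | Benchmarks: Biotin wells as high control, 0.6% DMSO wells as low control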
# aDG glyco up: alpha-DG glycosylation activation. Pro5-aDG cells, alpha-DG glycosylation AlphaScreen (IIH6); 0% Pro5, 100% B10-LARGE cell signal. activation, % at 10 µM. 360,000 tested, 0.22% active;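 active means activation of at least 8% versus controls, or a plate z-score of at least 8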;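 further: Pro5 are CHO cells carrying HIG-tagged alpha-DG that lacks glycosylation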
# Jurkat NFkB inh: inhibitors of the PMA/ionomycin-induced NF-kB reporter in Jurkat cells. inhibition, % at 4 µM. 330,000 tested, 0.53% active. PMA/ionomycin-induced NF-kB luciferase reporter, luminescence; in the data active means inhibition above about 50%
# 697 NFkB inh: lowers PMA/ionomycin-induced NF-kB signal in 697 B cells; inhibition, % at 4 µM; AID 435022; 330,000 tested, 0.33% active; 697 B-cell NF-kB luciferase reporter, 16 h; in the data active means inhibition above about 35%
# Jurkat NFkB conf: inhibitors of the PMA/ionomycin-induced NF-kB reporter in Jurkat cells, retest; shares compounds with Jurkat NFkB inh; Jurkat NF-kB luciferase, 16 h; inhibition, % at 4 µM; 2,700 tested, 27% active;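 active means inhibition reaching about 45% at 4 µM in either replicate, limit read from the data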;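 further: plate controls were PMA/ionomycin stimulated DMSO wells for no effect and unstimulated DMSO wells for full effect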
# 697 NFkB conf: lowers PMA/ionomycin-induced NF-kB signal in 697 B cells | 697 B-cell NF-kB luciferase, 16 h | inhibition, % at 4 µM | 2,000 tested, 35% active | shares compounds with 697 NFkB inh; in the data active means inhibition mostly above about 28%, no sharp cut-off; inactive means mostly below about 22%
# NR2E3 ag confirm: NR2E3 agonism confirmed in two-hybrid assay; CHO-S mammalian two-hybrid NR2E3-NCOR, luciferase luminescence; inhibition, % at 3.98 µM; 2,300 tested, 51% active; shares compounds with NR2E3 ag-1;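 active means average inhibition above a cutoff equal to the mean inhibition of all tested compounds plus one SD, cut at about 70% in these data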;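 further: 0% = DMSO in NR2E3 cells and 100% = DMSO in cells lacking NR2E3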
# GAL4-VP16 luc: counter-screen for NR2E3 agonists: GAL4-VP16 reporter inhibitors; shares compounds with NR2E3 ag-1; CHO-S GAL4-VP16 luciferase reporter, luminescence; inhibition, % at 3.98 µM; 2,300 tested, 29% active; AID 624379;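 active means mean inhibition above a cutoff equal to the average over all tested compounds plus one standard deviation, cut at about 70% in these data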;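 further: luciferase from a UAS reporter driven by GAL4-VP16 transactivation; 0% = DMSO with VP16-transfected cells and 100% = DMSO with cells lacking VP16; higher means less reporter light so more repression of VP16 activity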
# MPTP counter: membrane potential counter-screen of mitochondrial pore inhibitors. AID 624504. inhibition, % at 10 µM. shares compounds with MPTP block. 5,000 tested, 78% active. isolated mitochondria, Rhodamine 123 fluorescence; in the data active means inhibition above about 22%;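 further: 0% = DMSO vehicle and 100% = positive control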
# aDG glyco conf: confirmation of alpha dystroglycan glycosylation activators | AID 651671 | Pro5-aDG cells, alpha-DG glycosylation, IIH6 AlphaLISA; scaled to LARGE-overexpressing B10 cells as 100% | 600 tested, 17% active | activation, % at 10 µM (by protocol) | shares compounds with aDG glyco up;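 active means activation of at least 7% in one or more replicates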;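 further: cells exposed to compound for two days before detection; 0% = DMSO-treated Pro5 cells and 100% = DMSO-treated B10-LARGE cells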
# The depositor's hits bear a star; / = not tested or not shown.
SMILES,MPTP block,NR2E3 ag-1,NR2E3 ag-2,aDG glyco up,Jurkat NFkB inh,697 NFkB inh,697 NFkB conf,others
COc1cccc(N2CCN(C(=O)c3ccc(CS(=O)c4ccccc4Cl)o3)CC2)c1 (stereo not given),-2,48,0,0,56*,-35,/,Jurkat NFkB conf=53*;NR2E3 ag confirm=16;GAL4-VP16 luc=16
COc1ccc(NC(=O)/C(Cl)=C(/Cl)S(=O)Cc2ccccc2)cn1 (stereo not given),-1,90*,2,-1,95*,-131,/,Jurkat NFkB conf=98*;NR2E3 ag confirm=95*;GAL4-VP16 luc=42
CS(=O)(=O)c1cnc2c(-c3ccc(F)cc3)cnn2c1N,-1,-87,0,0,-136,-179,/,
O=C(Nc1ccc([N+](=O)[O-])cc1)Nc1ccon1,58*,-3,0,0,63*,20,/,Jurkat NFkB conf=46;MPTP counter=99*
NC(=O)c1ccccc1OCC(=O)Nc1ccc(Cl)c(Cl)c1,11,-131,0,0,-187,-372,-389,Jurkat NFkB conf=-121
O=C(CN1C(=O)c2ccccc2S1(=O)=O)c1ccc(F)cc1,3,19,2,0,6,32,/,
CC1(C)CCc2cc(-c3ccnc(=S)[nH]3)ccc2O1,2,-58,-1,0,-158,-266,-175,Jurkat NFkB conf=-16
CCN(C(=O)c1ccc(C(C)(C)C)cc1)c1nnc(Cn2nnc3ccccc32)s1,105*,89*,1,7.9*,57*,96*,91*,Jurkat NFkB conf=69*;NR2E3 ag confirm=92*;GAL4-VP16 luc=77*;MPTP counter=92*;aDG glyco conf=3
CS(=O)(=O)Nc1ccc2c(c1)[C@@H]1C[C@@H](CC(=O)NCc3cccnc3)O[C@H](CO)[C@@H]1O2,-1,4,/,0,/,/,/,
CC(=O)N1CCN(C(=O)c2ccc(Cl)c(S(=O)(=O)N3CCCC3)c2)CC1,0,32,/,1,5,17,/,
CCCCc1ccc(NC(=O)C(=O)NCCN2CCN(Cc3ccc([N+](=O)[O-])cc3)CC2)cc1,31,-15,3,6.6*,51*,17,/,Jurkat NFkB conf=59*;aDG glyco conf=0
CCOC(=O)N1CCN(C(=O)c2ccc3c(c2)N(C)C(=O)/C(=C\c2ccc(OCC)c(OC)c2)S3)CC1,2,20,4,1,12,-64,/,
O=C(O)c1cccc(COc2ccc(CO)cc2Cl)c1,-2,-150,0,0,94*,75*,59*,Jurkat NFkB conf=89*
N/C(=N\OC(=O)c1ccc(Cl)cc1)c1[nH]ncc1Br,2,-181,-1,0,-138,-394,-275,
CCOc1ccc(C2CC(=O)c3c([nH]c(C(=O)OC)c3C)C2)cc1OC (stereo not given),-4,-27,4,0,-6,16,/,
C=C(C)Cn1c(=O)c2c(nc3n2CC(C)CN3Cc2ccccc2)n(C)c1=O (stereo not given),0,63,-1,0,-5,-16,/,NR2E3 ag confirm=13;GAL4-VP16 luc=-20
COc1ccc(Br)cc1/C(C)=N/NC1=NCCN1,105*,13,0,4,67*,-29,/,Jurkat NFkB conf=34;MPTP counter=31*
CCCCCOc1ccc(Br)cc1/C(C)=N/NC1=NCCN1,93*,-18,1,0,63*,-23,/,Jurkat NFkB conf=32;MPTP counter=24*
COc1ccc(C(=O)/C(C#N)=N/Nc2ccc([N+](=O)[O-])cc2)cc1,100*,-59,1,0,60*,53*,11,Jurkat NFkB conf=59*;MPTP counter=86*
